Experimental data reported in paper PMC4073659 (Journal of Natural Products, 2014).

Key:
[1] = system: delta toxin production (strain AH2759); test: Quorum sensing inhibition observed by delta toxin immunoblot; format: cell-based, Staphylococcus aureus (MRSA); details: strain AH2759 in TSB; compounds 0.3–400 μM, AIP-2 2–500 nM; spent media
How it was run: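 Spent media from the agr P3lux reporter cultures: TSB with 10 μg/mL chloramphenicol, 1:500 inoculum, 1% DMSO final, 37 °C with shaking at 250 rpm. Wells were pooled and 0.22 μm filtered, then run on 15% SDS-PAGE and transferred to PVDF (90 min, 160 mA). Blots were blocked overnight at 4 °C in milk/BSA TBST, then probed 1 h at rt with rabbit anti-delta toxin (1:2000) and HRP anti-rabbit (1:10 000).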

[2] = system: agr quorum-sensing system (agr P3lux reporter strain AH2759); test: agr P3lux reporter strain assay for quorum sensing inhibition; format: cell-based, Staphylococcus aureus (CA-MRSA strain LAC, USA300); details: Staphylococcus aureus, read-out: agr P3lux IC50, reporter strain AH2759; cell-density-normalized luminescence; ± standard error from four-parameter logistic fit

SMILES | suppression of delta toxin production (immunoblot) [1] | IC50 [2]
O=C(O)c1cc(O)c2c(c1)C(=O)c1cc(O)c(O)c(O)c1C2=O [compound 1] | dose-dependent suppression | 
O=C1c2cc(O)cc(O)c2C(=O)c2c(O)cc(CO)cc21 [compound 3, ω-hydroxyemodin] | dose-dependent suppression | < 10 µM
CC(=O)C(O)c1cc(O)c2c(c1)C(=O)c1cc(O)cc(O)c1C2=O (centres unmarked) [compound 4] | dose-dependent suppression | 
C[C@H](O)Cc1cc(O)c2c(c1)C(=O)c1cc(O)cc(O)c1C2=O [compound 6, (+)-2′S-isorhodoptilometrin] |  | < 10 µM
